Most compounds without a hit are left out; they make up all but 0.88% or so of the library.
CXCR6 inh: blocks human CXCR6 beta-arrestin recruitment. O00574. CHO-K1 PathHunter CXCR6 beta-arrestin, luminescence. inhibition, % at 20 µM. 360,000 tested, 0.36% active. AID 602244; in the data active = inhibition above about 34%, passing the limit was not always enough;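 note: antagonist mode with CXCL16 agonist at 10 nM final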
APJ antag: APJ receptor antagonism; P35414; CHO-K1 APJ beta-arrestin complementation, luminescence; inhibition, % at 20 µM; 330,000 tested, 0.32% active;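 active = inhibition above about 40% at 20 µM, limit read from the data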;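 note: cells challenged with 10 nM apelin-13 agonist together with compound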
PKA-R2B activ: PKA-R2B complex activation; 340,000 tested, 0.079% active; activation, % at 11.4 µM; PKA-R2B holoenzyme dissociation, Cy5-IP20 fluorescence polarization; R2B truncated from residue 108, S112A mutant; 0% DMSO only, 100% 113 µM cGMP; P22694+P31323;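 active = activation above a cutoff set at the mean over all compounds plus 3 SD, cut at about 18% in these data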;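 note: higher means more holoenzyme dissociation and a rise in polarization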
Target sequence (P31323 whole entry, looked up, other chains not shown, the tested form may be a part): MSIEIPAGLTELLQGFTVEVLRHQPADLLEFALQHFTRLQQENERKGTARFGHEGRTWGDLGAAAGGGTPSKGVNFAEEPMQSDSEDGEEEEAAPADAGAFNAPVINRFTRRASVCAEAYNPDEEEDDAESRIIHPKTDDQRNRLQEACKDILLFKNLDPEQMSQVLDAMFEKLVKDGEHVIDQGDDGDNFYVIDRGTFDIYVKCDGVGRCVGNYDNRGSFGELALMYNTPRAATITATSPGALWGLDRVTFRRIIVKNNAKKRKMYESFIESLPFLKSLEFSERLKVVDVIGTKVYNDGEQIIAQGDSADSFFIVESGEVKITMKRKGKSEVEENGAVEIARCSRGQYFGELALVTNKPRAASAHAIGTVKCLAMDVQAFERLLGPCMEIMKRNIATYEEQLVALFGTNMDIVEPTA
PKA-R1A act: activates the PKA-R1A holoenzyme complex; 340,000 tested, 0.083% active; P00514+P68181; PKA-R1A dissociation, Cy5-IP20 fluorescence polarization; scaled: DMSO 0%, 113 µM cGMP 100%; AID 504707; activation, % at 11.4 µM;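 active = percent activation above the mean of all tested compounds plus 3 SD, cut at about 19% in these data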;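 note: higher means more PKAc released from R1A so a rise in polarization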
CCR6 antagonist: antagonists of human CCR6 receptor; P51684; CHO-K1 CCR6 PathHunter beta-arrestin, luminescence, CCL20-stimulated; inhibition, % at 20 µM; 340,000 tested, 0.49% active;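 active = compounds whose inhibition of the agonist-driven luminescence signal at 20 µM reaches about 50%, limit read from the data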;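 note: cells stimulated with CCL20 at 14 nM final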
APJ ag: agonists of human APJ apelin receptor | P35414 | CHO-K1 APJ PathHunter beta-arrestin, luminescence; 0% DMSO wells, 100% apelin | activation, % at 20 µM | 330,000 tested, 0.11% active | AID 2520;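 active = activation more than six SD over the plate average, tested at 20 µM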
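system = engineered CHO-K1 APJ arrestin reporter cells | input = 1000 cells per well | timing = overnight seeding, 90 min compound at 25 °C, 1 h detection | measured by = enzyme-fragment complementation luminescence | read-out = beta-arrestin recruitment to APJ as agonist activity, luminescent signal | control set = negative DMSO alone, positive Apelin-13 at 10 nM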
Numbers stand for hits; i = inactive; nt = no result given.

SMILES	CXCR6 inh	APJ antag	PKA-R2B activ	PKA-R1A act	CCR6 antagonist	APJ ag
Cn1c(O)c(N=Nc2ccccc2)c2ccccc21	i	i	i	i	i	i
CCOc1ccc(N2C(=O)CC(Sc3nnnn3-c3ccccc3)C2=O)cc1 (stereo not given)	52	nt	i	i	nt	nt
CCc1nc2ccc(C(=O)NCc3ccccc3OC)cn2c1N(C)Cc1ccc(OC)cc1	i	nt	nt	nt	nt	nt
O=C1C2CC=CCC2C(=O)N1c1nccs1 (stereo not given)	i	nt	i	i	i	nt
CCN(CC)CCn1c(NC(=O)c2ccccc2O)nc2ccccc21	57	i	i	i	nt	i
CC(C)n1nnnc1C1c2ccccc2C(=O)N1Cc1cccnc1 (stereo not given)	i	nt	nt	nt	nt	nt
CC(=O)Oc1oc(-c2ccccc2)nc1C=Nc1ccccc1	i	i	i	i	i	i
CC1(c2nnnn2-c2ccc3c(c2)OCCO3)CCC(=O)N1CCc1ccccc1F (stereo not given)	i	nt	nt	nt	nt	nt
CCOC(=O)C1CCCN(C(=O)Cn2sc3nc(C)cc(C)c3c2=O)C1 (stereo not given)	i	i	i	i	67.0	i
COC(=O)C1C(=O)C2=C(CC1C)NC(C)=C(C(=O)OC(C)C)C2c1ccc(OC)c(O)c1 (stereo not given)	i	i	i	20	i	i
COc1ccccc1NC(=O)COC(=O)Cn1c(C)csc1=O	i	nt	i	i	nt	nt
Cc1c(CN(C)C(=O)C2CCC(=O)N(Cc3ccccc3F)C2)[nH]c2ccccc12 (stereo not given)	i	nt	i	i	nt	nt
COC(=O)[C@]12CCCCC=C1N(Cc1ccco1)C(=O)[C@H](CC(=O)N1CCOCC1)C2	i	nt	nt	nt	nt	nt
Cc1cc(=O)n2[nH]c(=O)c(N=Nc3ccccc3)c2[nH]1	i	i	i	i	i	i
O=C(Nc1ccc(S(=O)(=O)N2CCCCC2)cc1)c1ccncc1	i	i	i	i	58.2	i
Cc1cccc[n+]1CC(=O)/C=C1\N(C)c2ccccc2C1(C)C	i	i	i	i	i	i
CN(C)C(CNc1ccc(C(F)(F)F)cn1)c1ccccc1 (stereo not given)	i	i	i	i	63	i
CCNC(=O)C1(C)CCN(Cc2ccc(C#N)cc2)C1 (stereo not given)	i	nt	nt	nt	nt	nt
COC1=CC(=O)C=C(OC)C1=O	81	nt	i	i	86	nt
Cc1nnc(N=c2ssnc2Cl)o1	i	i	i	i	55.9	i
O=[N+]([O-])c1nccn1CCCCCCN1CCOCC1	i	nt	nt	nt	nt	nt
CC(=O)Nc1ccc(NC(=O)c2nc(S(=O)(=O)Cc3cccc(C)c3)ncc2Cl)cc1	46.6	i	i	i	58.1	i
O=C(O)c1cccc(N2C(=O)C=CC2=O)c1	i	nt	i	i	nt	nt
CC(C)(C)c1cc(NC(=O)C2(C)CCN2C(=O)c2ccccc2CCc2ccccc2)no1 (stereo not given)	i	nt	nt	nt	nt	nt
CCn1nc(NC(=O)C(C)C)c2cc3ccc(C)cc3nc21	i	i	i	i	i	i
SMILES	CXCR6 inh	APJ antag	PKA-R2B activ	PKA-R1A act	CCR6 antagonist	APJ ag
O=C(Cc1ccc(Cl)cc1)NN1C(=O)c2ccccc2C1=O	i	i	i	i	i	i
COc1cc(/C=C2/CCC/C(=C\c3cc(O)c(OC)c(Cl)c3)C2=O)cc(Cl)c1O	i	i	i	i	74	i
CCOC(=O)c1ccc(N/N=C/c2cc(Br)cc([N+](=O)[O-])c2O)cc1	52	i	i	i	60	i
COc1cc(/C=C(/C#N)C(=O)NCCc2c[nH]c3ccccc23)ccc1OCc1ccccc1F	i	i	i	i	57.9	i
S=C(NNc1ccc2ccccc2c1)NC1CCCCC1	i	i	i	i	54	i
CN(C)S(=O)(=O)c1ccc2c(c1)C(=O)c1cc(S(=O)(=O)N(C)C)ccc1CC2	i	i	i	i	i	i
Cn1c(SCc2cccc([N+](=O)[O-])c2)nc2c(c1=O)SCC2	i	i	i	i	i	i
N=c1c(C(=O)NCc2ccc(F)cc2)cc2c(=O)n3ccccc3nc2n1Cc1ccco1	i	49.0	i	i	i	i
CN(CCO)c1cccc2c1S(=O)(=O)N[C@H](Cc1ccccc1)CO2	i	nt	nt	nt	nt	nt
N#CC(=C1C=C(Br)C(=NO)C=C1Cl)c1cccc2ccccc12	40	nt	i	i	nt	nt
Nc1ccccc1C#Cc1ccc([N+](=O)[O-])cc1	i	i	i	i	i	i
CCOC(=O)c1sc(=S)n(Cc2ccccc2)c1C	i	i	i	i	i	i
